Results on eight molecules are retold here after ChEMBL document CHEMBL1122951, “Synthesis of new polyoxin derivatives and their activity against chitin synthase from Candida albicans” (J Med Chem, 1985).

In test [1] the target is Chitin synthase 1 (Candida albicans) (UniProt P23316). As to the kind of experiment: Inhibitory activity against chitin synthase from Candida albicans at a concentration 5 uM. The method in brief: (§1)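 Membrane preparation from C. albicans grown in liquid shake culture in Sabouraud broth, pH 6.5, washed in 0.2 M Tris-HCl pH 7.5 and broken with glass beads. Chitin synthase trypsin-activated just before assay. Substrate UDP-GlcNAc 0.5 mM. Percent inhibition at the stated inhibitor concentration, mean of triplicate assays.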

Test [2] shares this target. Nature of the test: Inhibitory activity against chitin synthase from Candida albicans at a concentration 25 uM. The method in brief: as §1
The target is the same in test [3]. Nature of the test: Inhibitory activity against chitin synthase from Candida albicans at a concentration 100 uM. The method in brief: as §1

For orientation: inhibition means the change of the read-out against control, counted positive when it falls. A lower inhibition goes with a response near the control.

Chitin synthase 1 (Candida albicans), sequence (P23316 whole entry, looked up): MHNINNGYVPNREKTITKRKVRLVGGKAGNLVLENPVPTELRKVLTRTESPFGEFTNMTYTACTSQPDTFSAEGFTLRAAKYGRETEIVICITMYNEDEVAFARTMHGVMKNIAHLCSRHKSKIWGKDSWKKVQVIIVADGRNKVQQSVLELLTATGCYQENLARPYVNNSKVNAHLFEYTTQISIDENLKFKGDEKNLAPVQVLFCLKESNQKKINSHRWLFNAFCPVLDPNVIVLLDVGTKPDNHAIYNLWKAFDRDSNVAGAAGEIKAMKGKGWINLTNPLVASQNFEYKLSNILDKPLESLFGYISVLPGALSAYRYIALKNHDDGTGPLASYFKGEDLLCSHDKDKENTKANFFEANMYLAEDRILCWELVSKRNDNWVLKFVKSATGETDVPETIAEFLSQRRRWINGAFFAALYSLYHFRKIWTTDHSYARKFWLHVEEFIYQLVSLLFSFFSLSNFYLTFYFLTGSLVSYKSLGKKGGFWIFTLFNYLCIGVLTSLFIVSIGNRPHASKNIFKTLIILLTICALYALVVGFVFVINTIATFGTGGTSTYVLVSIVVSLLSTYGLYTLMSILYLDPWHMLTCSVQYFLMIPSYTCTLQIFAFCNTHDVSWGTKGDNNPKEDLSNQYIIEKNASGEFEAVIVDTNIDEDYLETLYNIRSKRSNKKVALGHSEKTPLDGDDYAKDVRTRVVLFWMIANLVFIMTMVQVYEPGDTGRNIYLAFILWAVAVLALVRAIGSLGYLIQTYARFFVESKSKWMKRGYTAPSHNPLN

As for `C[C@H](N)C(=O)N[C@@H](C(=O)O)[C@H]1O[C@@H](n2ccc(=O)[nH]c2=O)[C@H](O)[C@@H]1O`, the inhibition is 0% in test [1], 20% in test [2] and 45% in test [3].

Take `C[C@H](N)C(=O)N(C)[C@@H](C(=O)O)[C@H]1O[C@@H](n2ccc(=O)[nH]c2=O)[C@H](O)[C@@H]1O`: the inhibition in test [1], in test [2] and in test [3] was 0% in each case.

On to `C[C@@H](N)CNC(C(=O)O)C1OC(n2ccc(=O)[nH]c2=O)C(O)C1O` (some centres undefined), for which the inhibition in test [1] worked out at 0%; in test [2], 0%; in test [3] it was 2%.

Turning to `N[C@@H](C(=O)N[C@@H](C(=O)O)[C@H]1O[C@@H](n2ccc(=O)[nH]c2=O)[C@H](O)[C@@H]1O)[C@H](O)Cc1ccc(O)cc1`, the inhibition in test [1] came out at 79%; in test [2] it was 96%; in test [3] it was 100%.

On to `C[C@@H](N)C(=O)N[C@@H](C(=O)O)[C@H]1O[C@@H](n2ccc(=O)[nH]c2=O)[C@H](O)[C@@H]1O`, for which the inhibition in test [1], in test [2] and in test [3] was 0% each time.

In the case of `NC(=O)NCCC[C@@H](N)C(=O)N[C@H](C(=O)O)[C@H]1O[C@@H](n2ccc(=O)[nH]c2=O)[C@H](O)[C@@H]1O`, the inhibition in test [1], in test [2] and in test [3] was 0% in each case.

In the case of `C[C@@H](O)[C@H](N)C(=O)N[C@@H](C(=O)O)[C@H]1O[C@@H](n2ccc(=O)[nH]c2=O)[C@H](O)[C@@H]1O`, the inhibition in test [1] was 8%; in test [2], 26%; in test [3], 53%.

For the molecule `NC(=O)NCCC[C@@H](N)C(=O)N[C@@H](C(=O)O)[C@H]1O[C@@H](n2ccc(=O)[nH]c2=O)[C@H](O)[C@@H]1O`, the inhibition in test [1] worked out at 0%; in test [2], 37%; in test [3], 80%.
